Data as given in ChEMBL document CHEMBL5674881, “The therapeutic properties of resminostat for hepatocellular carcinoma” (2018).
The source made the active and inactive calls. The calls are words filed in the database; no cut-off is given here.

Legend:
Hep 3B2 [1] = test: Anti-proliferative activity against human Hep3B cells assessed as increase in p27 mRNA expression at 80 nM incubated for 24 hrs in presence of SGBS CM by qRT-PCR analysis; format: functional, cell-based
Hep 3B2 [2] = test: Anti-proliferative activity against human Hep3B cells assessed as reduction in cell viability at 80 nM measured after 24 hrs in presence of 17-AAG under SGBS CM treatment by Fluoro Fire-Blue ProViaTox assay relative to control
Hep 3B2 [3] = test: Anti-proliferative activity against human Hep3B cells assessed as decrease in STAT3 mRNA level at 80 nM incubated for 24 hrs in presence of SGBS CM by qRT-PCR analysis; format: functional, cell-based
Hep 3B2 [4] = test: Anti-proliferative activity against human Hep3B cells assessed as increase in Caspase 8 expression at 80 nM incubated for 24 hrs by qRT-PCR analysis; format: functional, cell-based
Hep 3B2 [5] = test: Downregulation of BCL2 mRNA expression in human Hep3B cells at 80 nM incubated for 24 hrs in presence of 17-AAG by qRT-PCR analysis; format: functional, cell-based
Hep 3B2 [6] = test: Downregulation of STAT3 expression in human Hep3B cells at 80 nM incubated for 24 hrs in presence of GSK343 by qRT-PCR analysis; format: functional, cell-based
How it was run: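 RNA from Hep3B cells treated 24 h with GSK343 (7 nM) alone or with 80 nM drug; EZH2 and STAT3 levels compared between the two treatments. Cells grown in EMEM with 10% FBS, 2 mM L-glutamine, 37°C, 5% CO2.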

Hep 3B2 [7] = test: Effect on human Hep3B cells assessed as reduction in HDAC1 mRNA level at 80 nM incubated for 24 hrs in presence of SGBS CM by qRT-PCR analysis; format: functional, cell-based
How it was run: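 Hep3B cells exposed to 30% conditioned medium from differentiated SGBS adipocytes, with or without 80 nM drug. HDAC1, 2 and 3 RNA given as fold change versus untreated cells or between treatments.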

Hep 3B2 [8] = test: Downregulation of HDAC1 expression in human Hep3B cells at 80 nM incubated for 24 hrs in presence of 17-AAG by qRT-PCR analysis; format: functional, cell-based
Hep 3B2 [9] = test: Downregulation of ZFP64 mRNA expression in human Hep3B cells at 80 nM incubated for 24 hrs in presence of 17-AAG by qRT-PCR analysis
Hep 3B2 [10] = test: Anti-proliferative activity against human Hep3B cells assessed as increase in cleaved Caspase 3/7 level at 80 nM incubated for 24 hrs in presence of SGBS CM by Tetraplex-Assay Kit analysis; format: functional, cell-based
How it was run: (§1)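 Hep3B seeded at 20000 cells/well overnight, then treated with 30% differentiated SGBS conditioned medium with or without resminostat 80 nM for 24 h. Tetraplex caspase substrate buffer added during treatment for real-time cleavage read-out: Caspase 3/7 at Ex 535/Em 620 nm, Caspase 8 at Ex 490/Em 525 nm, Caspase 9 at Ex 370/Em 450 nm. Compared with controls or between treatments; n = 3.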

Hep 3B2 [11] = test: Anti-proliferative activity against human Hep3B cells assessed as increase in Caspase 7 expression at 80 nM incubated for 24 hrs by qRT-PCR analysis; format: functional, cell-based
HepG2 = test: Anti-proliferative activity against human HepG2 cells assessed as reduced cell proliferation at 80 nM incubated for 24 hrs in presence of SGBS CM by Fluoro Fire-Blue ProViaTox assay; format: functional, cell-based
Hep 3B2 [12] = test: Anti-proliferative activity against human Hep3B cells assessed as reduced cell proliferation at 80 nM incubated for 24 hrs in presence of SGBS CM by Fluoro Fire-Blue ProViaTox assay; format: functional, cell-based
Huh-7 = test: Anti-proliferative activity against human Huh-7 cells assessed as reduced cell proliferation at 80 nM incubated for 24 hrs in presence of SGBS CM by Fluoro Fire-Blue ProViaTox assay; format: functional, cell-based
Hep 3B2 [13] = test: Anti-proliferative activity against human Hep3B cells assessed as reduction in cell viability at 80 nM incubated for 24 hrs in presence of cisplatin by Fluoro Fire-Blue ProViaTox assay relative to control; format: functional, cell-based
Hep 3B2 [14] = test: Anti-proliferative activity against human Hep3B cells assessed as reduced cell proliferation at 80 nM for 24 hrs in presence of DZNep by Fluoro Fire-Blue ProViaTox assay relative to control; format: functional; set-up: scale not given: the % may be the effect or the level left
Hep 3B2 [15] = test: Effect on human Hep3B cells assessed as reduction of HDAC global activity at 80 nM incubated for 24 hrs in presence of SGBS CM by FluoroFire HDAC Activity Assay Kit relative to control; format: functional; set-up: scale not given: the % may be the effect or the level left
How it was run: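 Hep3B cells treated 24 h with 80 nM drug, alone or with 30% SGBS conditioned medium. Lysates made with lysis reagent (15 min, room temperature, shaking), spun, and supernatant used. Preincubated 20 min at 37°C, then Emerald substrate added for 1 h at 37°C. Fluorescence read at Ex 490/Em 525 nm. HeLa nuclear extract as positive control, HeLa extract with trichostatin A as negative control (n = 3).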

Hep 3B2 [16] = test: Anti-proliferative activity against human Hep3B cells assessed as reduction in cell viability at 80 nM measured after 24 hrs in presence of 17-AAG by Fluoro Fire-Blue ProViaTox assay; conditions: Hep 3B2, time 24.0 hrs
Hep 3B2 [17] = test: Anti-proliferative activity against human Hep3B cells assessed as increase in expression at 80 nM incubated for 24 hrs by qRT-PCR analysis
Hep 3B2 [18] = test: Anti-proliferative activity against human Hep3B cells assessed as increase in BIM mRNA level at 80 nM incubated for 24 hrs by qRT-PCR analysis; format: functional, cell-based
Hep 3B2 [19] = test: Downregulation of HDAC expression in human Hep3B cells at 80 nM incubated for 24 hrs in presence of 17-AAG by qRT-PCR analysis; format: functional, cell-based
Hep 3B2 [20] = test: Anti-proliferative activity against human Hep3B cells assessed as reduction in cell viability at 80 nM for 24 hrs in presence of GSK343 by Fluoro Fire-Blue ProViaTox assay relative to control; format: functional
Hep 3B2 [21] = test: Anti-proliferative activity against human Hep3B cells assessed as increase in IL-10 mRNA level at 80 nM incubated for 24 hrs in presence of SGBS CM by qRT-PCR analysis; format: functional, cell-based
Hep 3B2 [22] = test: Upregulation of BAX expression in human Hep3B cells at 80 nM incubated for 24 hrs by qRT-PCR analysis; format: functional, cell-based
How it was run: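 RNA levels of BCL-2, BIM, BAX and BAD measured in Hep3B cells after 24 h with 80 nM drug. Triplicates, three independent experiments, t-test.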

Hep 3B2 [23] = test: Anti-proliferative activity against human Hep3B cells assessed as increase in cleaved Caspase 9 level at 80 nM incubated for 24 hrs in presence of SGBS CM by Tetraplex-Assay Kit analysis; format: functional, cell-based; how it was run: as §1
Hep 3B2 [24] = test: Anti-proliferative activity against human Hep3B cells assessed as no change in BAD expression at 80 nM incubated for 24 hrs by qRT-PCR analysis; format: functional, cell-based

With CN(C)Cc1ccc(S(=O)(=O)n2ccc(/C=C/C(=O)NO)c2)cc1 [RESMINOSTAT] the Activity (Hep 3B2 [1]) was “Active”, the Activity (Hep 3B2 [2]) was 31.47% and the Activity (Hep 3B2 [3]) was “Active”. For the same molecule, the Activity (Hep 3B2 [4]) was “Active”, the Activity (Hep 3B2 [5]) was “Active” and the Activity (Hep 3B2 [6]) was “Active”. For the same molecule, the Activity (Hep 3B2 [7]) was “Active”, the Activity (Hep 3B2 [8]) was “Active” and the Activity (Hep 3B2 [9]) was “Active”. For the same molecule, the Activity (Hep 3B2 [10]) was “Active”, the Activity (Hep 3B2 [11]) was “Active” and the Activity (HepG2) was “Active”. The Activity (Hep 3B2 [12]) was “Active”, the Activity (Huh-7) was “Active” and the Activity (Hep 3B2 [13]) was “Active”. For the same molecule, the Activity (Hep 3B2 [14]) was 11.76%, the Activity (Hep 3B2 [15]) was 52.67% and the Activity (Hep 3B2 [16]) was “Active”. For the same molecule, the Activity (Hep 3B2 [17]) was “Active”, the Activity (Hep 3B2 [18]) was “Active” and the Activity (Hep 3B2 [19]) was “Active”. For the same molecule, the Activity (Hep 3B2 [20]) was 21.61%, the Activity (Hep 3B2 [21]) was “Active” and the Activity (Hep 3B2 [22]) was “Active”. For the same molecule, the Activity (Hep 3B2 [23]) was “Active” and the Activity (Hep 3B2 [24]) was “Active”.
